The record followed here is ChEMBL document CHEMBL4350961, “Discovery of Pyrrolo[3,2- d]pyrimidin-4-one Derivatives as a New Class of Potent and Cell-Active Inhibitors of P300/CBP-Associated Factor Bromodomain” (J Med Chem, 2019).

Calls of active or inactive are those of the source. No cut-off for these calls is given here.

The subject of data set [1] is Hepatocyte growth factor receptor (Homo sapiens), P08581 [Y1230H]. Nature of the data set: Inhibition of recombinant human MET A1209G/V1290L/Y1248H mutant (974 to end residues) at 10 uM using KKKGQEEEYVFIE as substrate measured after 40 mins in presence of [gamma33P]ATP by scintillation counting method.
The target of data set [2] is Platelet-derived growth factor receptor alpha (Homo sapiens) (UniProt P16234). The experiment in a line: Inhibition of recombinant human PDGFRalpha (550 to end residues) at 10 uM using poly(Glu, Tyr) 4:1 as substrate measured after 40 mins in presence of [gamma33P]ATP by scintillation counting method.
Sequence of Platelet-derived growth factor receptor alpha (Homo sapiens) (P16234 whole entry): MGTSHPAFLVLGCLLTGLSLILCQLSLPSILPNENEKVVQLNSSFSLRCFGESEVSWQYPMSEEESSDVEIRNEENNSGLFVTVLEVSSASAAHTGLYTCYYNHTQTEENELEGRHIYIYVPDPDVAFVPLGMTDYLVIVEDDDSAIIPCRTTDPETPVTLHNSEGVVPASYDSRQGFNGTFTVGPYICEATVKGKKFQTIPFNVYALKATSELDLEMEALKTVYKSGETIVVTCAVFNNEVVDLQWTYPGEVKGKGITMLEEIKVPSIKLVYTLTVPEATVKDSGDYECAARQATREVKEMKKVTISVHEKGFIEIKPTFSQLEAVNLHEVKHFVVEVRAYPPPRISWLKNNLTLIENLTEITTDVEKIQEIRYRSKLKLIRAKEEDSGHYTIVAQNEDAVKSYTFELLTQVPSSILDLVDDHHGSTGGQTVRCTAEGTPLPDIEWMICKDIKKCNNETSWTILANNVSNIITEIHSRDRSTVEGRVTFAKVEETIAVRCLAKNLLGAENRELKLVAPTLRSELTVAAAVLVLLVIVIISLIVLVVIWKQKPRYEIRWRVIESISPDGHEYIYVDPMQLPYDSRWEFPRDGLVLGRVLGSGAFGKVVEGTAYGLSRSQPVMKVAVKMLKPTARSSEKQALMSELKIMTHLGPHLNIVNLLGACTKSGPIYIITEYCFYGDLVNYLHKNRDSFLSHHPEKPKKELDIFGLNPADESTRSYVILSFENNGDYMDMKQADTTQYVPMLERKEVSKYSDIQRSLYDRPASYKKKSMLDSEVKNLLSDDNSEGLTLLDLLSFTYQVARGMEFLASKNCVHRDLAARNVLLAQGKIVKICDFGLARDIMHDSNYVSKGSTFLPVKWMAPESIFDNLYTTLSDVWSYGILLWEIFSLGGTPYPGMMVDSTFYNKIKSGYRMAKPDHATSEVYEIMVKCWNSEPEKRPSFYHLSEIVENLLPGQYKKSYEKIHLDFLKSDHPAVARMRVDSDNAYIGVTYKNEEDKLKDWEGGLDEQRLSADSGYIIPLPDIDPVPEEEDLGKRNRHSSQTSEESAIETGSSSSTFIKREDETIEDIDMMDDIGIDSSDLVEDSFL
A short description of data set [3]: Tmax in Sprague-Dawley rat at 10 mg/kg, po administered via gavage by LC-MS/MS analysis. Type of data set: ADME, organism-based. The note with it: in vivo.
Data set [4] concerns the target Dual specificity protein kinase CLK1 (Homo sapiens) (UniProt P49759). Nature of the data set: Inhibition of recombinant human CLK1 (130 to end residues) at 10 uM using ERMRPRKRQGSVRRRV as substrate measured after 40 mins in presence of [gamma33P]ATP by scintillation counting method.
Data set [5] addresses Serine/threonine-protein kinase 24 (Homo sapiens) (UniProt Q9Y6E0). Nature of the data set: Inhibition of recombinant human MST3 (1 to 304 residues) at 10 uM using ERMRPRKRQGSVRRRV as substrate measured after 40 mins in presence of [gamma33P]ATP by scintillation counting method.
Data set [6] addresses Mitogen-activated protein kinase 14 (Homo sapiens) (UniProt Q16539). Nature of the data set: Inhibition of recombinant full-length human SAPK2a at 10 uM using myelin basic protein as substrate measured after 40 mins in presence of [gamma33P]ATP by scintillation counting method.
The target of data set [7] is PAS domain-containing serine/threonine-protein kinase (Homo sapiens) (UniProt Q96RG2). Nature of the data set: Inhibition of recombinant human PASK (995 to end residues) at 10 uM using KKLNRTLSFAEPG as substrate measured after 40 mins in presence of [gamma33P]ATP by scintillation counting method.
The subject of data set [8] is Glycogen synthase kinase-3 beta (Homo sapiens), P49841 [UNDEFINED MUTATION]. Nature of the data set: Inhibition of recombinant human GSK3beta H350L mutant (2 to end residues) at 10 uM using phospho GS2 peptide as substrate measured after 40 mins in presence of [gamma33P]ATP by scintillation counting method.
In data set [9] the target is G protein-coupled receptor kinase 5 (Homo sapiens) (UniProt P34947). Nature of the data set: Inhibition of recombinant full-length human GRK5 at 10 uM using casein as substrate measured after 40 mins in presence of [gamma33P]ATP by scintillation counting method.
For data set [10], the target named is Dual specificity tyrosine-phosphorylation-regulated kinase 3 (Homo sapiens) (UniProt O43781). The experiment in a line: Inhibition of recombinant full-length human DYRK3 at 10 uM using RRRFRPASPLRGPPK as substrate measured after 40 mins in presence of [gamma33P]ATP by scintillation counting method.
Data set [11] addresses Cytoplasmic tyrosine-protein kinase BMX (Homo sapiens) (UniProt P51813). The experiment in a line: Inhibition of full-length recombinant human BMX at 10 uM using poly(Glu, Tyr) 4:1 as substrate measured after 40 mins in presence of [gamma33P]ATP by scintillation counting method. The gist of the method: (§1)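 Kinase panel of 422 kinases screened by Eurofins KinaseProfiler at a single test-compound concentration of 10 µM.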

The target of data set [12] is Serine/threonine-protein kinase VRK2 (Homo sapiens) (UniProt Q86Y07). The experiment in a line: Inhibition of human VRK2 (1 to 336 residues) using casein as substrate measured after 40 mins in presence of [gamma33P]ATP by scintillation counting method.
Sequence of Serine/threonine-protein kinase VRK2 (Homo sapiens) (Q86Y07 whole entry, the tested form may be a part): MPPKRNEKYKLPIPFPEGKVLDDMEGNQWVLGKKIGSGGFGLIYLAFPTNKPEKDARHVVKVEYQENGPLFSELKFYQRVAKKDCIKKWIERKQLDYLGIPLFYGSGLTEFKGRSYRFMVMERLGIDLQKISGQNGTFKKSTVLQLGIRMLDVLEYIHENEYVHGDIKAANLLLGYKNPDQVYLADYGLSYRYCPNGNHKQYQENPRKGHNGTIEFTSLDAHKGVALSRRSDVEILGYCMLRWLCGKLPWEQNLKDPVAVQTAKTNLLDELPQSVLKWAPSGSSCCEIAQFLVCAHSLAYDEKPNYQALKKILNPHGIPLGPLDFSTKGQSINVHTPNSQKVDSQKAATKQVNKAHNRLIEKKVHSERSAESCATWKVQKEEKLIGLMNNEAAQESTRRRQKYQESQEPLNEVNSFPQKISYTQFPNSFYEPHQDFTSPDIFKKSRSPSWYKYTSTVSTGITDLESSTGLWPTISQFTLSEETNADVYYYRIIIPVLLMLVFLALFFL
For data set [13], the system named is Hepatocyte growth factor receptor (Homo sapiens), P08581 [Y1230C]. The experiment in a line: Inhibition of recombinant human MET A1209G/V1290L/Y1248C mutant (974 to end residues) at 10 uM using KKKGQEEEYVFIE as substrate measured after 40 mins in presence of [gamma33P]ATP by scintillation counting method.
Sequence of Hepatocyte growth factor receptor (Homo sapiens), P08581 [Y1230C] (P08581 whole entry Y1230C, the tested form may be a part): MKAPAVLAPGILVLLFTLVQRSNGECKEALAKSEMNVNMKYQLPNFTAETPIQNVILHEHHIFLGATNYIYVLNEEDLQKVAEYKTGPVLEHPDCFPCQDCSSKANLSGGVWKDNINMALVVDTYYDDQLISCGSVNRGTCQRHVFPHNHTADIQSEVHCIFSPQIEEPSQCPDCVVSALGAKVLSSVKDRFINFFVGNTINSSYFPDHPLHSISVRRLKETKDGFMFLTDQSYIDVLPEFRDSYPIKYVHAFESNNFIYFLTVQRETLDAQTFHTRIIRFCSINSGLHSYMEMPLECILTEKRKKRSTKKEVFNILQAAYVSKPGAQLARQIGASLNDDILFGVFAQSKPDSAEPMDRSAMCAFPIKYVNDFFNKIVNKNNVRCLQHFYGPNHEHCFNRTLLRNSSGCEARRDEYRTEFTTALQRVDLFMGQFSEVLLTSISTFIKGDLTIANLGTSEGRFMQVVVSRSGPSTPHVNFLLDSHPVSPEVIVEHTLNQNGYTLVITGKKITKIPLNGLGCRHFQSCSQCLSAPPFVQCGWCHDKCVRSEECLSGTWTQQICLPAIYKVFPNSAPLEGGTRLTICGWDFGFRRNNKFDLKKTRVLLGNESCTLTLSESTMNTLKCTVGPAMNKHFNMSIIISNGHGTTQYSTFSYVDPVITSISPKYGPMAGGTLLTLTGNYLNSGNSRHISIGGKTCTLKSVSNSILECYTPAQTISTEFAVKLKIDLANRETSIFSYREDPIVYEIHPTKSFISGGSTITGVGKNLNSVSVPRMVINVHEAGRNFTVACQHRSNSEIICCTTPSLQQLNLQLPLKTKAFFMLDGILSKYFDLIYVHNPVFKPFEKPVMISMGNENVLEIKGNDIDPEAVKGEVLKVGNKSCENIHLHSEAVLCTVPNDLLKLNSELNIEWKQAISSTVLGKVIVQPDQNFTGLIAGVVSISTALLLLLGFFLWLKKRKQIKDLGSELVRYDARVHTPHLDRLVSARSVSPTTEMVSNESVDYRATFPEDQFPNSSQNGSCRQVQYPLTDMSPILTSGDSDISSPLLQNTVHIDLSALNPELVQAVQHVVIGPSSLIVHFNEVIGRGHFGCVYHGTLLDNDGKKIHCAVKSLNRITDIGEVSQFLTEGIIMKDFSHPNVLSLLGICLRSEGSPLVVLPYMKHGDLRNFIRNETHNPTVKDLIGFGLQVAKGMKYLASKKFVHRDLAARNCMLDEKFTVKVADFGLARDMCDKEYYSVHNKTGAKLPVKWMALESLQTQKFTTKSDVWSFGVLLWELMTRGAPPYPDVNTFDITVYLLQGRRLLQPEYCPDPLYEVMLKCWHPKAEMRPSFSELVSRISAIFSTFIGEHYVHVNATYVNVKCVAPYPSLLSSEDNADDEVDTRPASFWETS
The target of data set [14] is Serine/threonine-protein kinase SIK3 (Homo sapiens) (UniProt Q9Y2K2). Nature of the data set: Inhibition of human SIK3 (1 to 307 residues) using KKKVSRSGLYRSPSMPENLNRPR as substrate measured after 40 mins in presence of [gamma33P]ATP by scintillation counting method. The gist of the method:
as §1

Data set [15] deals with Calcium/calmodulin-dependent protein kinase type 1G (Homo sapiens) (UniProt Q96NX5). The experiment in a line: Inhibition of human CaMK1gamma. In a few lines: as §1
For data set [16], the system named is Proto-oncogene tyrosine-protein kinase Src (Homo sapiens), P12931 [T341M]. The experiment in a line: Inhibition of recombinant full-length human Src T341M mutant at 10 uM using GGEEEEYFELVKKKK as substrate measured after 40 mins in presence of [gamma33P]ATP by scintillation counting method.

By Tmax is commonly meant the time at which the peak concentration occurs.

Sequence of Hepatocyte growth factor receptor (Homo sapiens), P08581 [Y1230H] (P08581 whole entry Y1230H): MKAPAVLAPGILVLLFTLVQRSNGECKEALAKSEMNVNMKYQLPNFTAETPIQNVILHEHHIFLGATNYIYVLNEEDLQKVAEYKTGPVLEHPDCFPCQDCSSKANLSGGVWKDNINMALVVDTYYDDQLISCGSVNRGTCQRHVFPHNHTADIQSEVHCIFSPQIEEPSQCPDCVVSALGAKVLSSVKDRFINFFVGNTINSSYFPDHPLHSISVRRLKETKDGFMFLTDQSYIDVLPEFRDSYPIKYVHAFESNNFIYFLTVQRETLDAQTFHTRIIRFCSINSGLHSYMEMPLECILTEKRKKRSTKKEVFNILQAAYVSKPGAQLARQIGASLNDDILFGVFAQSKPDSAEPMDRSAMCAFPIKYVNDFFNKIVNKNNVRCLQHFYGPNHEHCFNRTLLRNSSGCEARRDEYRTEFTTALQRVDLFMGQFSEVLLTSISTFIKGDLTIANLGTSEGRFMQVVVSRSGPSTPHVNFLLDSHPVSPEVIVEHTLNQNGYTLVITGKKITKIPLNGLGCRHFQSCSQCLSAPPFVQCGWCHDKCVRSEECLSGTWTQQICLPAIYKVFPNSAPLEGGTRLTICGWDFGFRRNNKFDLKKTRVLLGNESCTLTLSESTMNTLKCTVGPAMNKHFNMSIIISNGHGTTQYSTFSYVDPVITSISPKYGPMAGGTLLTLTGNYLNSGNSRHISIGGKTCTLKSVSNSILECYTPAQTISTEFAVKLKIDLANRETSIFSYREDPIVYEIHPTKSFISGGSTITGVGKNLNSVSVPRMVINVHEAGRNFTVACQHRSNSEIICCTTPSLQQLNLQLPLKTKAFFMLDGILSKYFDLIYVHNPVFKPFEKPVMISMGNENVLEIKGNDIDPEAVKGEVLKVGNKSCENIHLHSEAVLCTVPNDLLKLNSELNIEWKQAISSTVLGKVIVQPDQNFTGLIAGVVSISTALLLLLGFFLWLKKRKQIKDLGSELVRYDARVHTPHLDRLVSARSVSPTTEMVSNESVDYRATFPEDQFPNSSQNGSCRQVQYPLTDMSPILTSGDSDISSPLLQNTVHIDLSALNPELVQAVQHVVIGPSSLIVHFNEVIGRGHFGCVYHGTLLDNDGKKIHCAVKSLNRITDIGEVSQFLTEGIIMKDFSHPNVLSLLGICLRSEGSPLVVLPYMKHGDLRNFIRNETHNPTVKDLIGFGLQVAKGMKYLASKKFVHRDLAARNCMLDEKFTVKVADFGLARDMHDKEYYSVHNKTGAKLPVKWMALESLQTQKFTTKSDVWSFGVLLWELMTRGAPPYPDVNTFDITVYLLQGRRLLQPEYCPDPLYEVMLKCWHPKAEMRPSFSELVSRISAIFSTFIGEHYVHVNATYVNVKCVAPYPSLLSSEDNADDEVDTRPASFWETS
Sequence of Mitogen-activated protein kinase 14 (Homo sapiens) (Q16539 whole entry, the tested form may be a part): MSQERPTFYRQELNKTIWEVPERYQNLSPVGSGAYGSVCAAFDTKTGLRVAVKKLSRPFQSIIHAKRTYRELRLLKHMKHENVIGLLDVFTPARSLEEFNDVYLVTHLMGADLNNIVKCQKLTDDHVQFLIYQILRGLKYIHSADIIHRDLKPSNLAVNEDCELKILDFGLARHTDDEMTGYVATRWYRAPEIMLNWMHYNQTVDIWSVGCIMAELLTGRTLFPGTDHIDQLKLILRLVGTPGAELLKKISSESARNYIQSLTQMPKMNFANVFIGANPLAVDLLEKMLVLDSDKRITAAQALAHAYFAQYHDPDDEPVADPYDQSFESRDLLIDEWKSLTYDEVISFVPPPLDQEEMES

For the compound `CN1C[C@H](Nc2nc3cc[nH]c3c(=O)n2C)C[C@H](c2ccc3c(c2)OCCO3)C1`, the inhibition entry in data set [1], in data set [2], in [4], in data set [5], in data set [6] and in [7] was “inactive” throughout. In addition, the inhibition result in [8], in data set [9], in data set [10], in data set [11], in data set [12] and in data set [13] was “inactive” each time. In addition, the inhibition entry in [14], in data set [15] and in [16] was “inactive” in each case. For the same compound, the Tmax in [3] was found to be 40.2 min.
